These results are taken from article PMC2921666 (Genes & cancer, 2010).

One experiment deals with 32D:p210T315I cells. Description: Growth inhibition, 32D:p210T315I cells. In kind it is cell-based, murine. The note with it: Mus musculus, 72 h. The essentials:
(§1)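 Cells grown 72 h with varying concentrations of test compound. Media: Ba/F3:JAK2V617F in RPMI 1640 with 10% FBS plus 1% WEHI-3B conditioned medium (IL-3 source); 32D:p210T315I in IMDM with 10% FBS; K562 in RPMI 1640 with 10% FBS; HEL and SET-2 in RPMI 1640 with 20% and 10% heat-inactivated FBS. Viability by Trypan blue exclusion; GI50 from percent viable cells plotted against drug concentration.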

Experiment [1] has as its system STAT-5 phosphorylation in 32D:p210T315I cells. Description: STAT-5 phosphorylation in 32D:p210T315I cells. In kind it is cell-based, murine. The settings on record: 2 hours. The essentials:
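Exponentially growing 32D:p210T315I cells, kept in IMDM with 10% FBS, were given the test compound at the indicated concentrations for 2 h. They were then PBS-washed and lysed in detergent buffer. 50 µg of clarified lysate underwent SDS-PAGE and Western blotting for phospho-STAT-5.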

For the next experiment, the system named is K562 cells. As to the kind of experiment: Growth inhibition, K562 cells. In kind it is cell-based. The settings on record: Homo sapiens, K562, 72 h. The essentials:
as §1

Experiment [2] relates to JAK2 phosphorylation in Ba/F3:JAK2V617F cells. As to the kind of experiment: JAK2 phosphorylation in IL-3-stimulated Ba/F3:JAK2V617F cells. In kind it is cell-based, mouse. The settings on record: 2 hours, with recombinant IL-3. The essentials: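 Mid-log-phase Ba/F3:JAK2V617F cells were treated 2 h with the test compound at the indicated concentrations, including 1 h with 5 ng/mL recombinant mouse IL-3. Washed cells were lysed in detergent buffer. 50 µg of clarified lysate was run on SDS-PAGE and immunoblotted with anti-phospho-JAK2 (Tyr1007/1008). Blots were stripped and reprobed for total JAK2.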

Experiment [3] has as its target recombinant V617F mutant JAK2 (aa 532-1132) (Homo sapiens, UniProt O60674, V617F). As to the kind of experiment: Radiometric kinase assay, recombinant V617F mutant JAK2. In kind it is biochemical. The note with it: read-out: IC50, kinase activity of mutant JAK2 (V617F); JAK2-V617F aa 532-1132, GST-Abltide substrate, 20 μM ATP.
The next experiment relates to Ba/F3:JAK2V617F cells. Description: Growth inhibition, Ba/F3:JAK2V617F cells. In kind it is cell-based, mouse. The note with it: 72 hours. The essentials:
as §1

The test system of another experiment is SET2 cells. As to the kind of experiment: Growth inhibition, SET-2 cells. In kind it is cell-based, human. The settings on record: SET2 cells (hemizygous V617F), 72 hours. The essentials: as §1
In another experiment the test system is HEL cells. As to the kind of experiment: Growth inhibition, HEL cells. In kind it is cell-based, human. The settings on record: 72 hours. The essentials: as §1

The structures appear in SMILES notation.

Chain of recombinant V617F mutant JAK2 (aa 532-1132) (O60674 532-1132 V617F): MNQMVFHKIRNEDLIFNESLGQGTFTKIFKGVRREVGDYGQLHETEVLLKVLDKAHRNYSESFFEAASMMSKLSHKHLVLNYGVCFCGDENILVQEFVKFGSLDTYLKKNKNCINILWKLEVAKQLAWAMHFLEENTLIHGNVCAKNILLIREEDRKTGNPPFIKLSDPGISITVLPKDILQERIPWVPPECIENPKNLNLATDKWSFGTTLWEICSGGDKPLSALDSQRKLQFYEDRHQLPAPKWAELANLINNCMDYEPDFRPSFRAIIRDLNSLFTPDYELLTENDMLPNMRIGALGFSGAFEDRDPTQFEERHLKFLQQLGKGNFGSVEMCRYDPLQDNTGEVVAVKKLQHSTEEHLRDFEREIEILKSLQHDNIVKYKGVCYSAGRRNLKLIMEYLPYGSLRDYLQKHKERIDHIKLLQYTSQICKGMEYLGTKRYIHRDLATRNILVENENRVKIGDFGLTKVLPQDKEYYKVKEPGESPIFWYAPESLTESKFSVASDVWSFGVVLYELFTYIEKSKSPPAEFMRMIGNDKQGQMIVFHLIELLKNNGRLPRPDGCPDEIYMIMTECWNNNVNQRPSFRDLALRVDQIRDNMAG

A word on the GI50: it is the concentration at which growth is held to half of that of the control. On to `Cc1ccc(NC(=O)c2ccc(CN3CCN(C)CC3)cc2)cc1Nc1nccc(-c2cccnc2)n1` [imatinib], for which the GI50 fell in the range of 20 to 30 µM in the experiment with 32D:p210T315I cells and 0.1 to 0.2 µM with K562 cells. Also, the “inhibition of STAT-5 phosphorylation” value in experiment [1] is “failed to do so”.
A word on the IC50: it is the concentration needed to halve the response being measured. Take `N#C/C(=C/c1ccc(O)c(O)c1)C(=O)NCc1ccccc1` [AG490]: the “inhibition of JAK2 phosphorylation in cells” value in experiment [2] is reported as “did not inhibit JAK2 phosphorylation”. The IC50 in experiment [3] is 33.1 µM. The figures for the GI50 in the experiment with Ba/F3:JAK2V617F cells, in the experiment with SET2 cells and in the experiment with HEL cells were 1 µM, above 20 µM and above 20 µM, respectively.
